In ChEMBL document CHEMBL4024793, “Development of Stem-Cell-Mobilizing Agents Targeting CXCR4 Receptor for Peripheral Blood Stem Cell Transplantation and Beyond” (J Med Chem, 2018):
Activity calls are given as the source filed them. No cut-off for these calls is given here.

Experiments:
[1] = molecular target: C-X-C chemokine receptor type 4 (Homo sapiens, UniProt P61073); test: Displacement of [125I]CXCL12 from human CXCR4 expressed in HEK293 cell membranes after 1.5 hrs by Topcount method
[2] = molecular target: C-C chemokine receptor type 1 (Homo sapiens) (UniProt P32246); test: Antagonist activity at human CCR1 expressed in CHOK1 cells assessed as inhibition of CCL3-induced cAMP accumulation at 10 uM preincubated for 30 mins followed agonist addition measured after 30 to 60 mins; format: functional, cell-based
How it was run: (§1)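 GPCR cAMP assay with a single test concentration of 10 μM; result expressed as percentage inhibition for each chemokine receptor.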

[3] = molecular target: C-C chemokine receptor type 5 (Homo sapiens) (UniProt P51681); test: Antagonist activity at human CCR5 expressed in CHOK1 cells assessed as inhibition of CCL3-induced cAMP accumulation at 10 uM preincubated for 30 mins followed agonist addition measured after 30 to 60 mins; format: functional, cell-based; how it was run: as §1
[4] = molecular target: C-C chemokine receptor type 10 (Homo sapiens) (UniProt P46092); test: Antagonist activity at human CCR10 expressed in CHOK1 cells assessed as inhibition of CCL27-induced cAMP accumulation at 10 uM preincubated for 30 mins followed agonist addition measured after 30 to 60 mins; format: functional, cell-based; how it was run: as §1
[5] = molecular target: C-X-C chemokine receptor type 1 (Homo sapiens) (UniProt P25024); test: Antagonist activity at human CXCR1 expressed in CHOK1 cells assessed as inhibition of interleukin-8-induced cAMP accumulation at 10 uM preincubated for 30 mins followed agonist addition measured after 30 to 60 mins; format: functional, cell-based; how it was run: as §1
[6] = molecular target: C-X-C chemokine receptor type 2 (Homo sapiens) (UniProt P25025); test: Antagonist activity at human CXCR2 expressed in CHOK1 cells assessed as inhibition of interleukin-8-induced cAMP accumulation at 10 uM preincubated for 30 mins followed agonist addition measured after 30 to 60 mins; format: functional, cell-based; how it was run: as §1
[7] = Half life in C57BL/6 mouse at 6 mg/kg, sc measured up to 4 hrs post dose by LC-MS/MS analysis; format: ADME, organism-based; settings: in vivo
How it was run: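 Male C57BL/6 mice (23.4–25.4 g), quarantined one week, non-fasted, n = 3; single SC dose of 6 mg/kg in 100% saline. Blood taken by cardiac puncture at 0, 0.03, 0.08, 0.25, 1, 1.5, 2 and 4 h and stored at -80 °C. Plasma analysed by LC–MS/MS; parameters from non-compartmental analysis; mean ± SD.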

Mus musculus [8] = test: Induction hematopoietic stem cell mobilization in C57BL/6 mouse assessed as increase in CXCR4+ cells in blood at 35 mg/kg, sc measured after 2 hrs by APC-conjugated anti-CXCR4-staining based flow cytometry relative to vehicle control; format: functional
How it was run: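 Male C57BL/6 mice, 8–10 weeks old, received SC doses escalating through 1, 6, 20, 35 and 50 mg/kg. Blood was drawn 2 h after dosing and labelled with APC-conjugated anti-CXCR4 (clone 2B11). CXCR4⁺ cells were counted by flow cytometry, at least 60,000 events per point. Mean ± SEM, n = 3 per group, t test against vehicle.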

Mus musculus [9] = test: Induction hematopoietic stem cell mobilization in C57BL/6 mouse assessed as increase in CXCR4+ cells in blood at 50 mg/kg, sc measured after 2 hrs by APC-conjugated anti-CXCR4-staining based flow cytometry relative to vehicle control; format: functional, organism-based
How it was run: (§2)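 Male C57BL/6 mice, 8–10 weeks old, given a single SC injection at escalating doses of 1, 6, 20, 35 and 50 mg/kg. Blood collected 2 h later and stained with antibodies including APC-anti-CXCR4. CXCR4⁺ cells counted by flow cytometry, at least 60,000 events per sample. n = 3 per group; mean ± SEM; t test against vehicle.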

[10] = molecular target: Voltage-dependent N-type calcium channel subunit alpha-1B (Rattus norvegicus) (UniProt Q02294); test: Displacement of [125I]omega-conotoxin GVIA from rat brain Cav2.2 at 10 uM after 30 mins by scintillation counting
[11] = molecular target: Voltage-gated inwardly rectifying potassium channel KCNH2 (Homo sapiens, UniProt Q12809); test: Inhibition of human ERG expressed in CHO cells up to 100 uM by automated patch-clamp assay; format: cell-based
How it was run: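 hERG liability examined by patch-clamp at concentrations up to 100 μM.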

Cytochrome P450 2E1 = Cytochrome P450 2E1 (Homo sapiens, UniProt P05181); test: Inhibition of human liver microsomal CYP2E1; format: ADME
Cytochrome P450 3A4 = Cytochrome P450 3A4 (Homo sapiens, UniProt P08684); test: Inhibition of human liver microsomal CYP3A4; format: ADME
Mus musculus [12] = test: In vivo induction of WBC mobilization in C57BL/6 mouse at 35 mg/kg, sc measured after 2 hrs; format: functional, organism-based
How it was run: (§3)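 C57BL/6 mice given a single SC injection at 6 or 35 mg/kg. Blood collected 2 h after dosing and analysed for total white blood cells, neutrophils, lymphocytes and monocytes.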

Mus musculus [13] = test: In vivo antagonist activity at CXCR4 in C57BL/6 mouse assessed as induction of neutrophils molization at 35 mg/kg, sc measured after 2 hrs relative to AMD3100; format: functional; parameters: scale not given: the % may be the effect or the level left; how it was run: as §3
Mus musculus [14] = test: In vivo antagonist activity at CXCR4 in C57BL/6 mouse assessed as induction of monocytes molization at 35 mg/kg, sc measured after 2 hrs relative to AMD3100; format: functional; parameters: scale not given: the % may be the effect or the level left; how it was run: as §3
Mus musculus [15] = test: In vivo antagonist activity at CXCR4 in C57BL/6 mouse assessed as induction of neutrophils molization at 35 mg/kg, sc measured after 2 hrs relative to untreated control; format: functional
Mus musculus [16] = test: In vivo antagonist activity at CXCR4 in C57BL/6 mouse assessed as induction of monocytes molization at 35 mg/kg, sc measured after 2 hrs relative to untreated control; format: functional
Rattus norvegicus [17] = test: Hepatotoxicity in Sprague-Dawley rat assessed as effect on liver size at 50 mg/kg/day, sc administered for 14 days relative to control; format: toxicity, organism-based; settings: in vivo, 336 h
How it was run: (§4)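 Non-GLP 14-day repeated-dose study in SD rats given 50 mg/kg/day SC. Major organs (liver, kidney, lung, heart) compared with vehicle for size, weight and colour. Blood analysed for hematological and biochemical parameters.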

Rattus norvegicus [18] = test: Renal toxicity in Sprague-Dawley rat assessed as effect on kidney size at 50 mg/kg/day, sc administered for 14 days relative to control; format: organism-based; settings: in vivo, 336 h; how it was run: as §4
Rattus norvegicus [19] = test: Cardiotoxicity in Sprague-Dawley rat assessed as effect on heart weight at 50 mg/kg/day, sc administered for 14 days relative to control; format: toxicity, organism-based; settings: in vivo, 336 h; how it was run: as §4
Rattus norvegicus [20] = test: Hepatotoxicity in Sprague-Dawley rat assessed as effect on liver color at 50 mg/kg/day, sc administered for 14 days relative to control; format: toxicity, organism-based; settings: in vivo, 336 h; how it was run: as §4
Rattus norvegicus [21] = test: Renal toxicity in Sprague-Dawley rat assessed as effect on kidney color at 50 mg/kg/day, sc administered for 14 days relative to control; format: organism-based; settings: in vivo, 336 h; how it was run: as §4
Rattus norvegicus [22] = test: Toxicity in Sprague-Dawley rat assessed as effect on lung color at 50 mg/kg/day, sc administered for 14 days relative to control; format: organism-based; settings: in vivo, 336 h; how it was run: as §4
Rattus norvegicus [23] = test: Cardiotoxicity in Sprague-Dawley rat assessed as effect on heart color at 50 mg/kg/day, sc administered for 14 days relative to control; format: toxicity, organism-based; settings: in vivo, 336 h; how it was run: as §4
Mus musculus [24] = test: Induction hematopoietic stem cell mobilization in sc dosed C57BL/6 mouse assessed as increase in CXCR4+ cells in blood measured after 2 hrs by APC-conjugated anti-CXCR4 -staining based flow cytometry relative to vehicle control; format: functional; settings: C57BL/6, sc, read-out: MED; how it was run: as §2

Chain of C-X-C chemokine receptor type 1 (Homo sapiens) (P25024 whole entry): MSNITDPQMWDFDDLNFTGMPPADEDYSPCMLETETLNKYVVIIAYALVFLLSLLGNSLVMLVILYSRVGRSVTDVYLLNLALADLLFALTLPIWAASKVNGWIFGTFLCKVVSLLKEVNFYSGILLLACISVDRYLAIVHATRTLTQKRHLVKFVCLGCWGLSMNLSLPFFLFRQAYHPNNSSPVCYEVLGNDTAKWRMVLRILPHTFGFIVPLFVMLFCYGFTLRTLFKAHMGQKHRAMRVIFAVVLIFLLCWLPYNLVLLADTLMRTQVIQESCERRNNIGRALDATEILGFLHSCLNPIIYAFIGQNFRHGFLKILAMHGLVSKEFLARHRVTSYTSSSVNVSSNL
Chain of C-C chemokine receptor type 5 (Homo sapiens) (P51681 whole entry, looked up): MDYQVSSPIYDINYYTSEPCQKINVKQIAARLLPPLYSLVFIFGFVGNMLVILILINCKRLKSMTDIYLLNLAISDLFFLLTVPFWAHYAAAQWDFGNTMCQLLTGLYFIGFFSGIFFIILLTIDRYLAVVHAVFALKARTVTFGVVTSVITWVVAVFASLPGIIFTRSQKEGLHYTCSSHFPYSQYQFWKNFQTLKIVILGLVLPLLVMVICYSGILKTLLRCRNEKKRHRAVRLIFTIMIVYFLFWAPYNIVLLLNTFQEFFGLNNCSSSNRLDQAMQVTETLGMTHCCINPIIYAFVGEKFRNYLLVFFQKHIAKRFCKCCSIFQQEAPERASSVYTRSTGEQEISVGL
Chain of Voltage-dependent N-type calcium channel subunit alpha-1B (Rattus norvegicus) (Q02294 whole entry, looked up): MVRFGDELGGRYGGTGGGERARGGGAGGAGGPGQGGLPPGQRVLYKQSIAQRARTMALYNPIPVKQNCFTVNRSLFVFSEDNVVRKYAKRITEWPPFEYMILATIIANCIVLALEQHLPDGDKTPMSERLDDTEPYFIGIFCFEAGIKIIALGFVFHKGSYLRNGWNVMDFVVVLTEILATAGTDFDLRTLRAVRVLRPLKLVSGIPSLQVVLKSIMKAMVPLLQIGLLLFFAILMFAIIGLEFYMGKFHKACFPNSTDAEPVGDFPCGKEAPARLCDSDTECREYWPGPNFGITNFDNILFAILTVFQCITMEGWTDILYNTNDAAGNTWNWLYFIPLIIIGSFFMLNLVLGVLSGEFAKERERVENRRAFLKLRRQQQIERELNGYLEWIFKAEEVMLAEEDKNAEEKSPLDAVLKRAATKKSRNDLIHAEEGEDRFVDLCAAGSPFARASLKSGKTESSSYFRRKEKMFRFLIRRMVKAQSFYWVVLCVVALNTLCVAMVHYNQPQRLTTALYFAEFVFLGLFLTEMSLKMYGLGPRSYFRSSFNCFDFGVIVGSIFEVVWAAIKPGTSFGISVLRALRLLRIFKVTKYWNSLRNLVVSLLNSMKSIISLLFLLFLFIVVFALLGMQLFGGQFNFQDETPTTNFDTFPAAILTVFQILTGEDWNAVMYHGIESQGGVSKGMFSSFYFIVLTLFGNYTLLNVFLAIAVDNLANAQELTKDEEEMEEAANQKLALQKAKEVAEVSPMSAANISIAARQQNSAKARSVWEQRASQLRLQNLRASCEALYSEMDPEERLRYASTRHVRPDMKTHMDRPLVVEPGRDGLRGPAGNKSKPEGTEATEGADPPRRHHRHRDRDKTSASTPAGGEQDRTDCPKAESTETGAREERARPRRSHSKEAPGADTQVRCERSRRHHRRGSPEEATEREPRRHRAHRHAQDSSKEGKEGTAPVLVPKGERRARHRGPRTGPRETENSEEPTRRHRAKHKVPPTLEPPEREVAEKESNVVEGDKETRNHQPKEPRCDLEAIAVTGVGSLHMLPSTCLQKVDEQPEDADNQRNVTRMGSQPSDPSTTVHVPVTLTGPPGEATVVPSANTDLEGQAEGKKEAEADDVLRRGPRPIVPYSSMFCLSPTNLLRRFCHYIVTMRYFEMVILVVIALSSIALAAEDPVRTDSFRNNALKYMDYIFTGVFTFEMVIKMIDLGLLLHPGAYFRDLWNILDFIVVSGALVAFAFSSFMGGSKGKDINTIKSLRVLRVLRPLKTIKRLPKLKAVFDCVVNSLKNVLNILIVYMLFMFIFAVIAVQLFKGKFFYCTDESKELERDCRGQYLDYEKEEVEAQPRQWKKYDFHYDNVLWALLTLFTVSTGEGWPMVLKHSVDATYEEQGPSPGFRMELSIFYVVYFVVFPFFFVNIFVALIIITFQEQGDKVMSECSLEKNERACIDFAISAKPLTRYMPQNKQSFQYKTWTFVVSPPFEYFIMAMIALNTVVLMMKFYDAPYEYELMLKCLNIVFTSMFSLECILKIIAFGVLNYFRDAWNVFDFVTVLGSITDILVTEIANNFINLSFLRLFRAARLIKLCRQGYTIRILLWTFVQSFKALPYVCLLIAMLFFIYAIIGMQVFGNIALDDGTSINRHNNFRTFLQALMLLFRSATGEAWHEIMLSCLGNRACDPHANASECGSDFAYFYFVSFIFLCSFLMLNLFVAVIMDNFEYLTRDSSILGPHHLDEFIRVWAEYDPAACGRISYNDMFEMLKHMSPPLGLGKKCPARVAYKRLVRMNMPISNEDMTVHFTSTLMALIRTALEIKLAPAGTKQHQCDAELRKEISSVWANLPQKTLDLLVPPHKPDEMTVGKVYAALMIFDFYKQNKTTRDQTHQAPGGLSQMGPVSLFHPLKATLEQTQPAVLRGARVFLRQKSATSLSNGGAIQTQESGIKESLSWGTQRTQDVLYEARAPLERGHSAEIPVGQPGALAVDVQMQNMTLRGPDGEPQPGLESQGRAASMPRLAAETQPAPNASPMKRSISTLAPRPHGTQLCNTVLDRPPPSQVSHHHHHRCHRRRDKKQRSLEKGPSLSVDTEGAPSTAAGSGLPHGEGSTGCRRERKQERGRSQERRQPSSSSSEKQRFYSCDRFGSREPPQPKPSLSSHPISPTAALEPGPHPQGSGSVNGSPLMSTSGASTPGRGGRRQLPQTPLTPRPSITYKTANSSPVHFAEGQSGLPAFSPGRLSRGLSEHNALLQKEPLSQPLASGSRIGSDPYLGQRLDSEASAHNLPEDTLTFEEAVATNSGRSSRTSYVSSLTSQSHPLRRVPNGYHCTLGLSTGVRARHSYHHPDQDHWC
Chain of C-X-C chemokine receptor type 2 (Homo sapiens) (P25025 whole entry): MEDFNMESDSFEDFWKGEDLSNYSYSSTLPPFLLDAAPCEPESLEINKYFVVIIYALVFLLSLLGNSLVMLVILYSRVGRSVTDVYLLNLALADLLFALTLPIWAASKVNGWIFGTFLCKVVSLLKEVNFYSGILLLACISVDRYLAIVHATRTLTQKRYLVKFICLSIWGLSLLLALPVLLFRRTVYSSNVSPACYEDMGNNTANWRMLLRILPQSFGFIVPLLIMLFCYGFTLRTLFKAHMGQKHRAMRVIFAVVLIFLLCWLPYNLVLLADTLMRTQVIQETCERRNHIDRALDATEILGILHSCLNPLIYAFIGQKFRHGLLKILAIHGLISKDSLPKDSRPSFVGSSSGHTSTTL
Chain of C-C chemokine receptor type 10 (Homo sapiens) (P46092 whole entry): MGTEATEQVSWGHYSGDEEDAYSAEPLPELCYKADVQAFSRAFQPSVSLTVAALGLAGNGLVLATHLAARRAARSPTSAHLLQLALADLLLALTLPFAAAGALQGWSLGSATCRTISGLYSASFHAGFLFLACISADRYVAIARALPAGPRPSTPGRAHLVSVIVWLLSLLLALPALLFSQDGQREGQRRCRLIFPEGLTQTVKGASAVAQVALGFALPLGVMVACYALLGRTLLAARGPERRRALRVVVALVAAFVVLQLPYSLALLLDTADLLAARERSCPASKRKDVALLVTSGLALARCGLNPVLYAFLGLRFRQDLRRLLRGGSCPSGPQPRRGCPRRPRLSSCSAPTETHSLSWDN
Chain of Cytochrome P450 2E1 (P05181 whole entry): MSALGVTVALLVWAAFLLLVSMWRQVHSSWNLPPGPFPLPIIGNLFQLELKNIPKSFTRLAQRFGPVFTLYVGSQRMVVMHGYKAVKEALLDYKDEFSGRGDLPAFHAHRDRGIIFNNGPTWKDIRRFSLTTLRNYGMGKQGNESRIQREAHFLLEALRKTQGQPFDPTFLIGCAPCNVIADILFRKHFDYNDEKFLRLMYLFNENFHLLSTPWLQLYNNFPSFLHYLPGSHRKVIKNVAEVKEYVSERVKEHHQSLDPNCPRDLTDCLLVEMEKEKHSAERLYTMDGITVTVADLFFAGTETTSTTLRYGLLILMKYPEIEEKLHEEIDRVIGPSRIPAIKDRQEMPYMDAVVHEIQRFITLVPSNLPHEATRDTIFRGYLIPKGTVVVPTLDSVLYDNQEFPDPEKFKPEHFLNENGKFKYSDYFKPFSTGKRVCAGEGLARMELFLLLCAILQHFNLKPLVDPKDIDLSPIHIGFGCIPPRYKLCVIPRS
Chain of C-C chemokine receptor type 1 (Homo sapiens) (P32246 whole entry): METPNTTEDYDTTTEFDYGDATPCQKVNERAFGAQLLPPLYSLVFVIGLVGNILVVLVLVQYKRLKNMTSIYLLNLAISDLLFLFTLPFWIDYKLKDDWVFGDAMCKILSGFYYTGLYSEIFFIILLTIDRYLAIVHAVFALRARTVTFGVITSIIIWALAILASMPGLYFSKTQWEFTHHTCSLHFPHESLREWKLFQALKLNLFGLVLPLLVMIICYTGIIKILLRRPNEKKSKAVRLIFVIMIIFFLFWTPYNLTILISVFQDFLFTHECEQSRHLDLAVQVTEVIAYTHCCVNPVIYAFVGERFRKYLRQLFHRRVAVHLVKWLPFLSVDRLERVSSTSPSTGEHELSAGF
Chain of C-X-C chemokine receptor type 4 (P61073 whole entry): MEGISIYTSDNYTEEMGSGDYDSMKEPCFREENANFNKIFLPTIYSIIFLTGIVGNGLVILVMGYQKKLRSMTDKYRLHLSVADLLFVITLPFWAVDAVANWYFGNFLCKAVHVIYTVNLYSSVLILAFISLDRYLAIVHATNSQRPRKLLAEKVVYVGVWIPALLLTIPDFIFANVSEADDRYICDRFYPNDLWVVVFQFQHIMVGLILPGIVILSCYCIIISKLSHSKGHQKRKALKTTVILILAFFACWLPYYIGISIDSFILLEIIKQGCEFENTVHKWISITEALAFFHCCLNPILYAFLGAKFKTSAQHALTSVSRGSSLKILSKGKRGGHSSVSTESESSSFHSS

SMILES: Cc1cc(NC2CCN(C(=O)CCNCC(=O)O)CC2)nc(NCc2cn(CCCNCCCNC3CCCCC3)nn2)n1
- IC50 [1]: 0.0342 µM
- Efficacy [2]: -1.2%
- Efficacy [3]: 0.5%
- Efficacy [4]: 0.5%
- Efficacy [5]: 0.3%
- Efficacy [6]: 0.5%
- half-life [7]: 30 min
- fold change (FC) (Mus musculus [8]): 3
- Activity (Mus musculus [9]): inactive
- inhibition [10]: 73%
- inhibition (INH) [11]: Not Active
- IC50 (Cytochrome P450 2E1): > 100 µM
- IC50 (Cytochrome P450 3A4): > 100 µM
- Activity (Mus musculus [12]): Active
- Activity (Mus musculus [13]): 30 - 50%
- Activity (Mus musculus [14]): 30 - 50%
- fold change (FC) (Mus musculus [15]): 2 - 4
- fold change (FC) (Mus musculus [16]): 2 - 4
- Activity (Rattus norvegicus [17]): Non-Toxic
- Activity (Rattus norvegicus [18]): Non-Toxic
- Activity (Rattus norvegicus [19]): Non-Toxic
- Activity (Rattus norvegicus [20]): Non-Toxic
- Activity (Rattus norvegicus [21]): Non-Toxic
- Activity (Rattus norvegicus [22]): Non-Toxic
- Activity (Rattus norvegicus [23]): Non-Toxic
- minimal effective dose (Mus musculus [24]): 6 mg/kg
